Values after ≈ are worked out from the molar mass of the structure shown.
Key:
Staphylococcus aureus [1] = experiment: Antibacterial activity against Staphylococcus aureus UC9218 by broth microdilution method in presence of 50% serum; type: functional
Procedure, shortened: (§1)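 Broth microdilution MIC following National Committee for Clinical Laboratory Standards methods. Plasmid-borne GyrB in transformed S. aureus strains was overexpressed by adding 100 ng/ml doxycycline.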

Staphylococcus aureus [2] = experiment: Antibacterial activity against methicillin-resistant Staphylococcus aureus by broth microdilution method; type: functional; procedure, shortened: as §1
Haemophilus influenzae = experiment: Antibacterial activity against Haemophilus influenzae UC30063 by broth microdilution method; type: functional; procedure, shortened: as §1
Staphylococcus aureus [3] = experiment: Antibacterial activity against methicillin-susceptible Staphylococcus aureus by broth microdilution method; type: functional; procedure, shortened: as §1
Klebsiella pneumoniae = experiment: Antibacterial activity against Klebsiella pneumoniae UC12081 by broth microdilution method; type: functional; procedure, shortened: as §1
Streptococcus pyogenes = experiment: Antibacterial activity against Streptococcus pyogenes UC152 by broth microdilution method; type: functional; procedure, shortened: as §1
Streptococcus pneumoniae [4] = experiment: Antibacterial activity against Streptococcus pneumoniae UC9912 by broth microdilution method; type: functional; procedure, shortened: as §1
Streptococcus pneumoniae [5] = experiment: Antibacterial activity against Streptococcus pneumoniae UC15142 by broth microdilution method; type: functional; procedure, shortened: as §1
Staphylococcus aureus [6] = experiment: Antibacterial activity against methicillin-resistant Staphylococcus aureus UC9213 by broth microdilution method; type: functional; procedure, shortened: as §1
Enterococcus faecium = experiment: Antibacterial activity against Enterococcus faecium UC12712 by broth microdilution method; type: functional; procedure, shortened: as §1
Streptococcus pneumoniae [7] = experiment: Antibacterial activity against Streptococcus pneumoniae by broth microdilution method; type: functional; procedure, shortened: as §1
[8] = system: Staphylococcus epidermidis; experiment: Antibacterial activity against methicillin and ciprofloxacin-resistant Staphylococcus epidermidis UC12084 by broth microdilution method; type: functional; procedure, shortened: as §1
Staphylococcus aureus [9] = experiment: Antibacterial activity against methicillin and ciprofloxacin-resistant Staphylococcus aureus UC12673 by broth microdilution method; type: functional; procedure, shortened: as §1
Moraxella catarrhalis = experiment: Antibacterial activity against Moraxella catarrhalis UC3067 by broth microdilution method; type: functional; procedure, shortened: as §1
Streptococcus pneumoniae [10] = experiment: Antibacterial activity against ciprofloxacin-resistant Streptococcus pneumoniae by broth microdilution method; type: functional; procedure, shortened: as §1
Staphylococcus aureus [11] = experiment: Antibacterial activity against Staphylococcus aureus UC9218 by broth microdilution method in presence of 25% serum; type: functional; procedure, shortened: as §1
Staphylococcus aureus [12] = experiment: Antibacterial activity against methicillin-susceptible Staphylococcus aureus UC9218 by broth microdilution method; type: functional; procedure, shortened: as §1
Staphylococcus aureus [13] = experiment: Antibacterial activity against ciprofloxacin-resistant Staphylococcus aureus by broth microdilution method; type: functional; procedure, shortened: as §1
Pseudomonas aeruginosa = experiment: Antibacterial activity against Pseudomonas aeruginosa UC6676 by broth microdilution method; type: functional; procedure, shortened: as §1
Enterococcus faecalis = experiment: Antibacterial activity against Enterococcus faecalis UC9217 by broth microdilution method; type: functional; procedure, shortened: as §1
Escherichia coli = experiment: Antibacterial activity against Escherichia coli UC6674 by broth microdilution method; type: functional; procedure, shortened: as §1
Staphylococcus aureus [14] = experiment: Antimicrobial activity against Staphylococcus aureus RN4220 expressing gyrB D437N mutant gene by broth microdilution method; type: functional; procedure, shortened: as §1
Staphylococcus aureus [15] = experiment: Antimicrobial activity against Staphylococcus aureus 286607-R1 harboring wild type gyrB by broth microdilution method; type: functional; procedure, shortened: as §1
Staphylococcus aureus [16] = experiment: Antimicrobial activity against Staphylococcus aureus 286607-R1 by broth microdilution method; type: functional; procedure, shortened: as §1
Staphylococcus aureus [17] = experiment: Antibacterial activity against Staphylococcus aureus RN4220 by broth microdilution method; type: functional; procedure, shortened: as §1
Staphylococcus aureus [18] = experiment: Antibacterial activity against methicillin-resistant Staphylococcus aureus UC9213 in orally dosed lethal systemic CF-1 mouse infection model; type: functional; details: UC9213, po
Procedure, shortened: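 Lethal systemic infection in female CF-1 mice (20 g), infected intraperitoneally with enough bacteria to kill 90–100% of untreated mice. Thawed cultures were suspended in brain heart infusion broth with 4% (wt/vol) dried brewer's yeast. Drug given orally or subcutaneously at 1 and 5 h postinfection, at five or more dose levels, six mice per level. Survival followed for 1 week; ED50 by probit analysis.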

Staphylococcus aureus [19] = experiment: Antibacterial activity against quinoline pyrimidine trione-resistant Staphylococcus aureus ATCC 29213 by broth microdilution method; type: functional; procedure, shortened: as §1
Staphylococcus aureus [20] = experiment: Antimicrobial activity against Staphylococcus aureus MW2 harboring parC R400C mutant gene by broth microdilution method; type: functional; procedure, shortened: as §1
[21] = Inhibition of Escherichia coli DNA topoisomerase 4 by gel electrophoresis
Staphylococcus aureus [22] = experiment: Antibacterial activity against ciprofloxacin-resistant Staphylococcus aureus ATCC 29213 by broth microdilution method; type: functional; procedure, shortened: as §1
Staphylococcus aureus [23] = experiment: Antimicrobial activity against Staphylococcus aureus USA200 harboring […] S84L and parC R400C mutant gene by broth microdilution method; type: functional; procedure, shortened: as §1
Staphylococcus aureus [24] = experiment: Antimicrobial activity against methicillin-resistant Staphylococcus aureus SUAR 1015-01 harboring gyrA S84L, parC S80F and parE S189R mutant gene by broth microdilution method; type: functional; procedure, shortened: as §1
[25] = Inhibition of Escherichia coli DNA gyrase by gel electrophoresis

Work on `C[C@H]1CN2c3ccc([N+](=O)[O-])cc3CC3(C(=O)NC(=O)NC3=O)[C@@H]2[C@@H](C)O1` yielded an MIC (Staphylococcus aureus [1]) greater than 128 µg/mL, an MIC (Staphylococcus aureus [2]) greater than 64 µg/mL and an MIC50 (Staphylococcus aureus [2]) greater than 64 µg/mL. For the same molecule, the MIC90 (Staphylococcus aureus [2]) was greater than 64 µg/mL, the MIC (Haemophilus influenzae) was greater than 128 µg/mL and the MIC (Staphylococcus aureus [3]) was greater than 64 µg/mL. The MIC50 (Staphylococcus aureus [3]) was greater than 64 µg/mL, the MIC90 (Staphylococcus aureus [3]) was greater than 64 µg/mL and the MIC (Klebsiella pneumoniae) was greater than 64 µg/mL. For the same molecule, the MIC (Streptococcus pyogenes) was greater than 64 µg/mL, the MIC (Streptococcus pneumoniae [4]) was greater than 128 µg/mL and the MIC (Streptococcus pneumoniae [5]) was greater than 128 µg/mL. The MIC (Staphylococcus aureus [6]) was greater than 64 µg/mL, the MIC (Enterococcus faecium) was greater than 64 µg/mL and the MIC (Streptococcus pneumoniae [7]) was greater than 64 µg/mL. It also gave an MIC50 (Streptococcus pneumoniae [7]) greater than 64 µg/mL, an MIC90 (Streptococcus pneumoniae [7]) greater than 64 µg/mL and an MIC [8] greater than 64 µg/mL. It also gave an MIC (Staphylococcus aureus [9]) greater than 64 µg/mL, an MIC (Moraxella catarrhalis) greater than 64 µg/mL and an MIC (Streptococcus pneumoniae [10]) greater than 64 µg/mL. It also gave an MIC50 (Streptococcus pneumoniae [10]) greater than 64 µg/mL, an MIC90 (Streptococcus pneumoniae [10]) greater than 64 µg/mL and an MIC (Staphylococcus aureus [11]) of 128 µg/mL. It also gave an MIC (Staphylococcus aureus [12]) of 128 µg/mL (≈ 342 µM), an MIC (Staphylococcus aureus [13]) of 64 µg/mL (≈ 171 µM) and an MIC50 (Staphylococcus aureus [13]) of 64 µg/mL (≈ 171 µM). For the same molecule, the MIC90 (Staphylococcus aureus [13]) was greater than 64 µg/mL, the MIC (Pseudomonas aeruginosa) was greater than 64 µg/mL and the MIC (Enterococcus faecalis) was greater than 128 µg/mL. It also gave an MIC (Escherichia coli) greater than 128 µg/mL.

Work on `NC[C@@H]1O[C@H](O[C@H]2[C@@H](O)[C@H](O[C@@H]3[C@@H](O)[C@H](N)C[C@H](N)[C@H]3O[C@H]3O[C@H](CN)[C@@H](O)[C@H](O)[C@H]3N)O[C@@H]2CO)[C@H](N)[C@@H](O)[C@@H]1O` [FRAMYCETIN] yielded an MIC (Staphylococcus aureus [14]) of 2 µg/mL (≈ 3.25 µM), an MIC (Staphylococcus aureus [15]) of 2 µg/mL (≈ 3.25 µM) and an MIC (Staphylococcus aureus [16]) of 4 µg/mL (≈ 6.51 µM). It also gave an MIC (Staphylococcus aureus [17]) of 2 µg/mL (≈ 3.25 µM).

`CCn1cc(C(=O)O)c(=O)c2ccc(C)nc21` [NALIDIXIC ACID] showed an MIC (Staphylococcus aureus [14]) of 32 µg/mL (≈ 138 µM), an MIC (Staphylococcus aureus [15]) of 32 µg/mL (≈ 138 µM) and an MIC (Staphylococcus aureus [16]) of 64 µg/mL (≈ 276 µM). For the same molecule, the MIC (Staphylococcus aureus [17]) was 32 µg/mL (≈ 138 µM).

With `CN[C@@H]1[C@H](O[C@H]2[C@H](O[C@H]3[C@H](O)[C@@H](O)[C@H](N=C(N)N)[C@@H](O)[C@@H]3N=C(N)N)O[C@@H](C)[C@]2(O)C=O)O[C@@H](CO)[C@H](O)[C@H]1O` [STREPTOMYCIN] the MIC (Staphylococcus aureus [14]) was 4 µg/mL (≈ 6.88 µM), the MIC (Staphylococcus aureus [15]) was 4 µg/mL (≈ 6.88 µM) and the MIC (Staphylococcus aureus [16]) was 4 µg/mL (≈ 6.88 µM). It also gave an MIC (Staphylococcus aureus [17]) of 4 µg/mL (≈ 6.88 µM).

Work on `O=C(O)c1cn(C2CC2)c2cc(N3CCNCC3)c(F)cc2c1=O` [CIPROFLOXACIN] yielded an MIC50 (Staphylococcus aureus [2]) of 0.25 µg/mL (≈ 0.754 µM), an MIC90 (Staphylococcus aureus [2]) of 32 µg/mL (≈ 96.6 µM) and an MIC50 (Staphylococcus aureus [3]) of 0.125 µg/mL (≈ 0.377 µM). It also gave an MIC90 (Staphylococcus aureus [3]) of 0.25 µg/mL (≈ 0.754 µM), an ED50 (Staphylococcus aureus [18]) of 10 mg/kg and an MIC (Staphylococcus aureus [14]) of 0.25 µg/mL (≈ 0.754 µM). It also gave an MIC (Staphylococcus aureus [15]) of 0.25 µg/mL (≈ 0.754 µM), an MIC (Staphylococcus aureus [19]) of 0.5 µg/mL (≈ 1.51 µM) and an MIC (Staphylococcus aureus [20]) of 0.25 µg/mL (≈ 0.754 µM). It also gave an IC50 [21] of 1000 nM, an MIC (Staphylococcus aureus [16]) of 0.25 µg/mL (≈ 0.754 µM) and an MIC50 (Streptococcus pneumoniae [7]) of 1 µg/mL (≈ 3.02 µM). It also gave an MIC90 (Streptococcus pneumoniae [7]) of 2 µg/mL (≈ 6.04 µM), an MIC (Staphylococcus aureus [22]) of 8 µg/mL (≈ 24.1 µM) and an MIC50 (Streptococcus pneumoniae [10]) of 32 µg/mL (≈ 96.6 µM). For the same molecule, the MIC90 (Streptococcus pneumoniae [10]) was 64 µg/mL (≈ 193 µM), the MIC (Staphylococcus aureus [23]) was 8 µg/mL (≈ 24.1 µM) and the MIC50 (Staphylococcus aureus [13]) was 16 µg/mL (≈ 48.3 µM). For the same molecule, the MIC90 (Staphylococcus aureus [13]) was greater than 64 µg/mL, the MIC (Staphylococcus aureus [24]) was 64 µg/mL (≈ 193 µM) and the IC50 [25] was 100 nM.

With `CC1(C)S[C@@H]2[C@H](NC(=O)[C@H](N)c3ccccc3)C(=O)N2[C@H]1C(=O)O` [AMPICILLIN] the MIC (Staphylococcus aureus [14]) was 2 µg/mL (≈ 5.72 µM), the MIC (Staphylococcus aureus [15]) was 2 µg/mL (≈ 5.72 µM) and the MIC (Staphylococcus aureus [16]) was 4 µg/mL (≈ 11.4 µM). The MIC (Staphylococcus aureus [17]) was 2 µg/mL (≈ 5.72 µM).

Work on `CCn1cc(C(=O)O)c(=O)c2cc(F)c(N3CCNCC3)cc21` [NORFLOXACIN] yielded an MIC (Staphylococcus aureus [14]) of 0.5 µg/mL (≈ 1.57 µM), an MIC (Staphylococcus aureus [15]) of 0.5 µg/mL (≈ 1.57 µM) and an MIC (Staphylococcus aureus [16]) of 2 µg/mL (≈ 6.26 µM). It also gave an MIC (Staphylococcus aureus [17]) of 0.5 µg/mL (≈ 1.57 µM).

For `CN[C@@H]1[C@H](O)[C@H](NC)[C@H]2O[C@@]3(O)C(=O)C[C@@H](C)O[C@H]3O[C@@H]2[C@H]1O` [SPECTINOMYCIN], the MIC (Staphylococcus aureus [14]) was 64 µg/mL (≈ 193 µM), the MIC (Staphylococcus aureus [15]) was 64 µg/mL (≈ 193 µM) and the MIC (Staphylococcus aureus [16]) was 64 µg/mL (≈ 193 µM). It also gave an MIC (Staphylococcus aureus [17]) of 64 µg/mL (≈ 193 µM).

Source: ChEMBL document CHEMBL1275477, “Discovery and characterization of QPT-1, the progenitor of a new class of bacterial topoisomerase inhibitors” (Antimicrob Agents Chemother, 2008)
